Test results reported in ChEMBL document CHEMBL1156731, “Antifungal activity of synthetic di(hetero)arylamines based on the benzo[b]thiophene moiety” (2008).
Values after ≈ are worked out from the molar mass of the structure shown.

Assays:
Assay type in all cases: functional
Pichia kudriavzevii = assay: Antifungal activity against Candida krusei ATCC 6258 after 48 hrs by broth macrodilution method; details: ATCC 6258, 48 h
How it was run: (§1)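 Yeasts grown 1 day on SDA at 37 °C, subcultured, suspended in saline and diluted in MOPS-buffered RPMI 1640 (pH 7.0) to 1-2 × 10^3 CFU/mL. Broth macrodilution per CLSI M27-A2, twofold dilutions 200-0.8 µg/mL (DMSO ≤2% final), aerobic, 37 °C, 48 h. MIC = 80% turbidity reduction vs drug-free control; MFC from SDA subculture at 37 °C. Three independent experiments in duplicate.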

Trichophyton rubrum = assay: Antifungal activity against Trichophyton rubrum FF5 after 5 days by broth macrodilution method; details: 120 h
How it was run: (§2)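 Dermatophytes grown 5 days on SDA at 30 °C, subcultured. Conidial suspensions in saline were adjusted in MOPS-buffered RPMI 1640 (pH 7.0) to 1-2 × 10^4 CFU/mL. Macrodilution adapted from CLSI M38-A with 200-0.8 µg/mL twofold dilutions (DMSO ≤2%), incubated at 30 °C for 5 days. MIC at 80% turbidity reduction vs control; MFC by SDA subculture at 30 °C. Triplicate experiments in duplicate.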

Nannizzia gypsea = assay: Antifungal activity against Microsporum gypseum FF3 after 5 days by broth macrodilution method; details: 120 h; how it was run: as §2
[1] = tested on: Trichophyton mentagrophytes; assay: Antifungal activity against Trichophyton mentagrophytes FF7 after 5 days by broth macrodilution method; details: 120 h; how it was run: as §2
Epidermophyton floccosum = assay: Antifungal activity against Epidermophyton floccosum FF9 after 5 days by broth macrodilution method; details: 120 h; how it was run: as §2
Candida albicans [2] = assay: Antifungal activity against Candida albicans D5 after 48 hrs by broth macrodilution method; how it was run: as §1
Microsporum canis = assay: Antifungal activity against Microsporum canis FF1 after 5 days by broth macrodilution method; details: 120 h; how it was run: as §2
Nakaseomyces glabratus = assay: Antifungal activity against Candida glabrata D10R after 48 hrs by broth macrodilution method
How it was run: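 Broth macrodilution per CLSI M27-A2 (minor modifications). Inoculum 1-2 × 10^3 CFU/mL in RPMI 1640 with L-glutamine, MOPS-buffered 0.165 M, pH 7.0. Twofold dilutions 200-0.8 µg/mL from DMSO stock (final DMSO ≤2%). Aerobic, 37 °C, 48 h. MIC = lowest concentration giving 80% turbidity reduction versus drug-free control. Three independent experiments in duplicate.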

Candida tropicalis = assay: Antifungal activity against Candida tropicalis ATCC 13803 after 48 hrs by broth macrodilution method; details: ATCC 13803, 48 h; how it was run: as §1
Candida albicans [3] = assay: Antifungal activity against Candida albicans ATCC 10231 after 48 hrs by broth macrodilution method; details: ATCC 10231, 48 h; how it was run: as §1
Aspergillus niger = assay: Antifungal activity against Aspergillus niger ATCC 16404 after 3 days by broth macrodilution method; details: ATCC 16404, 72 h
How it was run: (§3)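 Aspergillus inoculum from 3-day SDA subcultures at 30 °C; conidial suspension in 0.85% saline, diluted in RPMI 1640 (L-glutamine, no bicarbonate, 0.165 M MOPS, pH 7.0) to 1-2 × 10^4 CFU/mL. Twofold dilutions 200-0.8 µg/mL from DMSO stock (final DMSO ≤2%); macrodilution per CLSI M38-A, 30 °C, 3 days. MIC = lowest concentration giving 80% turbidity reduction vs drug-free control; MFC by subculture on SDA. Three independent experiments in duplicate.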

Aspergillus flavus = assay: Antifungal activity against Aspergillus flavus F44 after 3 days by broth macrodilution method; details: 72 h; how it was run: as §3
Aspergillus fumigatus = assay: Antifungal activity against Aspergillus fumigatus ATCC 46645 after 3 days by broth macrodilution method; details: ATCC 46645, 72 h; how it was run: as §3

Row | SMILES | MFC (Pichia kudriavzevii) | MIC (Pichia kudriavzevii) | MFC (Trichophyton rubrum) | MIC (Trichophyton rubrum) | MFC (Nannizzia gypsea) | MIC (Nannizzia gypsea) | MFC [1] | MIC [1] | MFC (Epidermophyton floccosum) | MIC (Epidermophyton floccosum) | MFC (Candida albicans [2]) | MIC (Candida albicans [2]) | MFC (Microsporum canis) | MIC (Microsporum canis) | MFC (Nakaseomyces glabratus) | MIC (Nakaseomyces glabratus) | MFC (Candida tropicalis) | MIC (Candida tropicalis) | MFC (Candida albicans [3]) | MIC (Candida albicans [3]) | other results
1 | CCOC(=O)c1sc2ccccc2c1Nc1ccc(OC)cc1 | > 200 µg/mL | > 200 µg/mL | > 200 µg/mL | > 200 µg/mL | > 200 µg/mL | > 200 µg/mL | > 200 µg/mL | > 200 µg/mL | > 200 µg/mL | > 200 µg/mL | > 200 µg/mL | > 200 µg/mL | > 200 µg/mL | > 200 µg/mL | > 200 µg/mL | > 200 µg/mL | > 200 µg/mL | > 200 µg/mL | > 200 µg/mL | > 200 µg/mL | MFC (Aspergillus niger): > 200 µg/mL; MIC (Aspergillus niger): > 200 µg/mL; MFC (Aspergillus flavus): > 200 µg/mL; MIC (Aspergillus flavus): > 200 µg/mL; MFC (Aspergillus fumigatus): > 200 µg/mL; MIC (Aspergillus fumigatus): > 200 µg/mL
2 | CCOC(=O)c1sc2ccccc2c1Nc1ccc(O)cc1 | > 200 µg/mL | > 200 µg/mL | 6.25 µg/mL (≈ 19.9 µM) | 6.25 µg/mL (≈ 19.9 µM) | 12.5 µg/mL (≈ 39.9 µM) | 6.25 µg/mL (≈ 19.9 µM) | 6.25 µg/mL (≈ 19.9 µM) | 6.25 µg/mL (≈ 19.9 µM) | 12.5 µg/mL (≈ 39.9 µM) | 3.13 µg/mL (≈ 9.99 µM) | > 200 µg/mL | > 200 µg/mL | 1.56 µg/mL (≈ 4.98 µM) | 1.56 µg/mL (≈ 4.98 µM) | > 200 µg/mL | > 200 µg/mL | > 200 µg/mL | > 200 µg/mL | > 200 µg/mL | > 200 µg/mL | MFC (Aspergillus niger): > 200 µg/mL; MIC (Aspergillus niger): > 200 µg/mL; MFC (Aspergillus flavus): > 200 µg/mL; MIC (Aspergillus flavus): > 200 µg/mL; MFC (Aspergillus fumigatus): > 200 µg/mL; MIC (Aspergillus fumigatus): > 200 µg/mL
3 | OC(Cn1cncn1)(Cn1cncn1)c1ccc(F)cc1F [FLUCONAZOLE] | 64 µg/mL (≈ 209 µM) | 64 µg/mL (≈ 209 µM) | 32 µg/mL (≈ 104 µM) | 16 µg/mL (≈ 52.2 µM) | > 128 µg/mL | > 128 µg/mL | 32 µg/mL (≈ 104 µM) | 16 µg/mL (≈ 52.2 µM) | 16 µg/mL (≈ 52.2 µM) | 16 µg/mL (≈ 52.2 µM) | > 128 µg/mL | > 128 µg/mL | 128 µg/mL (≈ 418 µM) | 128 µg/mL (≈ 418 µM) | 32 µg/mL (≈ 104 µM) | 32 µg/mL (≈ 104 µM) | > 128 µg/mL | 4 µg/mL (≈ 13.1 µM) | > 128 µg/mL | 1 µg/mL (≈ 3.27 µM) | –
4 | CCOC(=O)c1sc2ccccc2c1Nc1ccc(F)cc1 | > 200 µg/mL | > 200 µg/mL | > 200 µg/mL | > 200 µg/mL | > 200 µg/mL | > 200 µg/mL | > 200 µg/mL | > 200 µg/mL | > 200 µg/mL | > 200 µg/mL | > 200 µg/mL | > 200 µg/mL | > 200 µg/mL | > 200 µg/mL | > 200 µg/mL | > 200 µg/mL | > 200 µg/mL | > 200 µg/mL | > 200 µg/mL | > 200 µg/mL | MFC (Aspergillus niger): > 200 µg/mL; MIC (Aspergillus niger): > 200 µg/mL; MFC (Aspergillus flavus): > 200 µg/mL; MIC (Aspergillus flavus): > 200 µg/mL; MFC (Aspergillus fumigatus): > 200 µg/mL; MIC (Aspergillus fumigatus): > 200 µg/mL
